Activity data for 11 compounds are collected here from ChEMBL document CHEMBL3865828, “Total synthesis of 8-(6″-umbelliferyl)-apigenin and its analogs as anti-diabetic reagents” (2016).

What all share (format): functional
Experiment [1] relates to 3T3-L1. Nature of the experiment: Increase in 2-NBDG uptake in serum-starved mouse 3T3L1 adipocytes at 10 uM measured under basal condition by inverted fluorescence microscopy. In a few lines:
(§1)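 Adipocytes from 3T3-L1 cells, differentiated 2 days post-confluence in DMEM with 0.5 mM IBMX, dexamethasone and insulin for 48 h, then 2 days in DMEM (10% FBS) with insulin alone. Used 8–10 days after differentiation start. After 1-h serum starvation, cells got agents in KRH for 0.5 h, then […] 2-NBDG for 1 h. They were washed 3× with KRH and imaged by inverted fluorescence microscopy. Metformin was the control.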

Experiment [2] relates to 3T3-L1. The experiment is described as follows: Increase in glucose uptake in serum-starved mouse 3T3L1 adipocytes at 10 uM pretreated followed by glucose addition measured under basal condition by glucose oxidase peroxidase method. The gist of the method: (§2)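 3T3-L1 adipocytes, used 8–10 days after differentiation (IBMX/dexamethasone/insulin for 48 h, then insulin for 2 days), were incubated with agents in KRH buffer. Glucose in KRH was measured at 0 h and 4 h by glucose oxidase–peroxidase kit, and the difference was taken as consumed glucose. Metformin was the positive control. Data are mean ± SEM of independent experiments.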

The subject of experiment [3] is 3T3-L1. Nature of the experiment: Increase in 2-NBDG uptake in serum-starved mouse 3T3L1 adipocytes at 1 mM measured under basal condition by inverted fluorescence microscopy. In a few lines:
as §1

Experiment [4] concerns 3T3-L1. Nature of the experiment: Increase in glucose uptake in serum-starved mouse 3T3L1 adipocytes at 1 mmol/L pretreated followed by glucose addition measured under basal condition by glucose oxidase peroxidase method. In a few lines: as §2

Calls of active or inactive are those of the source. The rule behind the calls is not given here.

With `COc1cc2oc(=O)ccc2cc1-c1c(O)cc(O)c2c(=O)c(O)c(-c3ccc(O)c(O)c3)oc12`, the result in the experiment with 3T3-L1 [1] and with 3T3-L1 [2] was Active.

`O=c1cc(-c2ccc(O)cc2)oc2cc(O)cc(O)c12`: the result in the experiment on 3T3-L1 [2] was Active.

As for `O=c1c(O)c(-c2ccc(O)c(O)c2)oc2cc(O)cc(O)c12`, the outcome in the experiment with 3T3-L1 [2] was Active.

As to `O=c1ccc2cc(-c3c(O)cc(O)c4c(=O)cc(-c5ccc(O)cc5)oc34)c(O)cc2o1`, the result with 3T3-L1 [1] was Active. The Activity in the experiment on 3T3-L1 [2] was 48%.

For `O=c1cc(-c2ccccc2)oc2cc(O)cc(O)c12`, in the experiment with 3T3-L1 [2], the result was Active.

With `O=c1cc(-c2ccc(O)c(O)c2)oc2cc(O)cc(O)c12`, the outcome with 3T3-L1 [2] was Active.

On to `CN(C)C(=N)NC(=N)N`, for which the outcome in the experiment with 3T3-L1 [3] and in the experiment on 3T3-L1 [4] was Active.

For `COc1cc2oc(=O)ccc2cc1-c1c(O)cc(O)c2c(=O)cc(-c3ccc(O)cc3)oc12`, the outcome in the experiment on 3T3-L1 [1] was Active. In addition, the Activity with 3T3-L1 [2] worked out at 57%.

For `COc1cc2oc(=O)ccc2cc1-c1c(O)cc(O)c2c(=O)cc(-c3ccccc3)oc12`, in the experiment with 3T3-L1 [2], the result was Active.

In the case of `COc1cc2oc(=O)ccc2cc1-c1c(O)cc(O)c2c(=O)cc(-c3ccc(O)c(O)c3)oc12`, the outcome in the experiment with 3T3-L1 [1] and with 3T3-L1 [2] was Active.

As to `O=c1ccc2cc(-c3c(O)cc(O)c4c(=O)cc(-c5ccccc5)oc34)c(O)cc2o1`, in the experiment with 3T3-L1 [2], the result was Active.
